LEDGF integ inh: blocks HIV-1 LEDGF/p75-dependent DNA integration; TR-FRET IN-LEDGF/p75 DNA integration, Eu/Cy5; inhibition, % at 3.7 µM; 0.64% of 370,000 active;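 active = inhibition above the screen-wide mean plus 3 SD, cut at about 13% in these data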;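 also: signal is the Cy5 over europium emission ratio at 671 and 618 nm; 0% = plate median of compound wells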
UHRF1 binding: blocks human UHRF1 binding to methylated DNA; UHRF1 binding to methylated oligo, TR-FRET; 0.75% of 370,000 active; inhibition, % at 4.4 µM; Q96T88; in the data active = inhibition above about 21%;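 also: UHRF1 SRA domain binding a hemimethylated CpG hairpin DNA probe; 0% = median of test compound wells and 100% = reference inhibitor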
Target sequence (Q96T88 whole entry, looked up, the tested form may be a part): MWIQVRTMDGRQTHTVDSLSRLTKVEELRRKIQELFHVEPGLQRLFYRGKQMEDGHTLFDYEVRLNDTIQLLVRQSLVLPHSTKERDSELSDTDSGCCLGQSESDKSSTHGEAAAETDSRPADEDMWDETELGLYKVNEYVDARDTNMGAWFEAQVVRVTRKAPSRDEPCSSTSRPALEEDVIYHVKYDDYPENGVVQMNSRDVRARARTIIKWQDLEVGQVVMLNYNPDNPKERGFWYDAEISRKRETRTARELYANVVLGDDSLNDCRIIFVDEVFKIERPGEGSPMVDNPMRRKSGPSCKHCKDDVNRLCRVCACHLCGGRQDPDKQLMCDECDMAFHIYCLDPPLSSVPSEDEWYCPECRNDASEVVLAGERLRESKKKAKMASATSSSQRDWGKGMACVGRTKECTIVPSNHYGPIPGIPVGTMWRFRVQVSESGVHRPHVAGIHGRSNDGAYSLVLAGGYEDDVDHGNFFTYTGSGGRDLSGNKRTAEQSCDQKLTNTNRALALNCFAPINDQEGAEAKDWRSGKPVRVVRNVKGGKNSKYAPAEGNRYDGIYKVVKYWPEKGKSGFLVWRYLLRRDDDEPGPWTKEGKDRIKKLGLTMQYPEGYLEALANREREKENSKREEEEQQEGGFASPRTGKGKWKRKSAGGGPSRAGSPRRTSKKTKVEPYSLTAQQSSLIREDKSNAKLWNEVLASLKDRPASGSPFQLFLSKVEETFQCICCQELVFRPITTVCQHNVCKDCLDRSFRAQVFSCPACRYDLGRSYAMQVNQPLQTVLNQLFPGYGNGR
MBD2 DNA inh: inhibitors of human MBD2 binding to methylated oligonucleotide. TR-FRET. inhibition, % at 4.4 µM. 0.31% of 370,000 active. AID 686964; in the data active = inhibition above about 13%
TDP2 inh: TDP2 (human) inhibition, absorbance primary screen. O95551. recombinant TDP2, T5PNP hydrolysis, p-nitrophenol absorbance 415 nm. inhibition, % at 12.8 µM. 0.34% of 370,000 active. AID 720702;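 active = inhibition above the mean of all tested compounds plus 3 SD, set per campaign, cut at about 25% in these data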;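 also: 0% = DMSO with enzyme and 100% = buffer with substrate but no TDP2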
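Test system: Human TDP2 enzyme | Reagent: 5 mM T5PNP | Compound dosing: 12.8 µM single point, 1% DMSO | Incubation: Enzyme reaction with compound for 2 h at 37 °C | Technique: p-Nitrophenol epi absorbance | Read-out: % inhibition relative to enzyme-containing and enzyme-free wells | Benchmarks: High control without enzyme, low control DMSO plus TDP2 | Replicates: Singlicate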
TDP2 confirm: human TDP2 inhibition, confirmation. shares compounds with TDP2 inh. recombinant human TDP2, absorbance read-out. inhibition, % at 12.8 µM. 22% of 1,100 active; in the data active = inhibition above about 25%;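 also: 0% = vehicle with enzyme and 100% = no enzyme buffer only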
IN multimer up: HIV-1 integrase multimerization activation, counter-screen | shares compounds with LEDGF integ inh | AID 1053131 | activation, % at 7.7 µM | 17% of 2,000 active | TR-FRET HIV-1 integrase multimerization, biochemical; in the data active = activation above about 8.9%
TR-FRET interf: optically interferes with TR-FRET readout in LEDGF counter-screen. 2,000 tested, under 10 active. shares compounds with LEDGF integ inh. TR-FRET optical interference counterscreen, HIV-1 IN multimerization. inhibition, % at 7.7 µM;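 active = inhibition above the mean over all tested compounds plus 3 SD, which no compound reached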;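 also: 0% = integrase with antibodies and DMSO and 100% = antibodies without integrase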
IN-LEDGF confirm: confirmation of HIV-1 LEDGF/p75-dependent integration inhibitors; 36% of 2,000 active; inhibition, % at 3.7 µM; TR-FRET LEDGF/p75-dependent HIV-1 integration, biochemical; shares compounds with LEDGF integ inh; AID 1053136; in the data active = inhibition above about 14%
Starred values were filed as active, the others as inactive. Sampled rows, rich in hits. Any-hit rate of the full collection: about 1.6%.

COC(=O)[C@]12CCCCC=C1N(Cc1ccc(Cl)cc1Cl)C(=O)[C@H](CC(=O)N1CCCCC1)C2 was read as LEDGF integ inh 2, UHRF1 binding 0, MBD2 DNA inh -1 and TDP2 inh -5.
For O=C(O)c1cccc(-n2cccc2/C=C2/NC(=O)N(c3ccc(Cl)cc3)C2=O)c1 the results were LEDGF integ inh 83*, UHRF1 binding 103*, MBD2 DNA inh 101*, TDP2 inh -2, IN multimer up 36*, TR-FRET interf -129 and IN-LEDGF confirm 81*.
Screening O=C(Cn1c(=O)n(Cc2ccccc2)c(=O)c2ccccc21)NCc1ccco1 returned LEDGF integ inh 0, UHRF1 binding -3, MBD2 DNA inh -3 and TDP2 inh 3.
`C[C@@]12CCC=C[C@H]1[C@H](c1ccc3ccccc3c1Br)N(Cc1ccccc1)C2=O` gave LEDGF integ inh 3, UHRF1 binding -2, MBD2 DNA inh 4 and TDP2 inh -8.
For CCc1nnc(N/N=C/c2ccccc2Cl)n1N the results were LEDGF integ inh 46*, UHRF1 binding 9, MBD2 DNA inh -4, TDP2 inh 61*, TDP2 confirm -2, IN multimer up 0, TR-FRET interf -1 and IN-LEDGF confirm -1.
Cc1ccc(C(=O)N/C(=C\c2ccccc2)C(=O)NCc2ccncc2)cc1 was read as LEDGF integ inh 2, UHRF1 binding 3, MBD2 DNA inh 2 and TDP2 inh -6.
For COC(=O)c1cccc(-c2ccc(C(c3c(C)[nH][nH]c3=O)c3c(C)[nH][nH]c3=O)o2)c1 the results were LEDGF integ inh 14*, UHRF1 binding 15, MBD2 DNA inh -2, TDP2 inh 57*, TDP2 confirm 32*, IN multimer up 0, TR-FRET interf 2 and IN-LEDGF confirm 11.
C=C1CCC[C@]2(C)C[C@H]3OC(=O)C(CNCCN(CC)CC)[C@H]3CC12 (stereo not given in full) was read as LEDGF integ inh 1, UHRF1 binding -1, MBD2 DNA inh -3, TDP2 inh 34* and TDP2 confirm -4.
`CCC(=O)N(CCC(Cc1ccccc1)c1ccco1)Cc1ccco1` (stereo not given) gave LEDGF integ inh -3, UHRF1 binding -2, MBD2 DNA inh 3 and TDP2 inh 5.
CN(C)CCNc1ccc2ncn3c4ccc(O)cc4c(=O)c1c23 was read as LEDGF integ inh 8, UHRF1 binding -67, MBD2 DNA inh 1, TDP2 inh 31* and TDP2 confirm 10.
Screening CN(C)CCCNCCCNC(=O)/C=N/O returned LEDGF integ inh 4, UHRF1 binding -3, MBD2 DNA inh 1 and TDP2 inh 3.
`CCCCn1c(N)c(N(CCOC)C(=O)c2cc(S(=O)(=O)N3CCCCC3)ccc2Cl)c(=O)[nH]c1=O` gave LEDGF integ inh 1, UHRF1 binding -1, MBD2 DNA inh -4 and TDP2 inh -1.
Screening Cc1cc(Br)cc(C=Nc2ccc(N3CCOCC3)cc2)c1O returned LEDGF integ inh 26*, UHRF1 binding 0, MBD2 DNA inh -4, TDP2 inh 34*, TDP2 confirm -8, IN multimer up 3, TR-FRET interf -13 and IN-LEDGF confirm 17*.
CCc1nnc(N/N=C/c2ccccc2F)n1N was read as LEDGF integ inh 58*, UHRF1 binding 8, MBD2 DNA inh 1, TDP2 inh 66*, TDP2 confirm 4, IN multimer up 0, TR-FRET interf 2 and IN-LEDGF confirm 0.
`CCCn1nnc(NC(=O)c2ccc([N+](=O)[O-])cc2Cl)n1` gave LEDGF integ inh 0, UHRF1 binding -1, MBD2 DNA inh 2 and TDP2 inh 7.
`C[n+]1c2cc(N)ccc2cc2ccc(N)cc21` gave LEDGF integ inh 40*, UHRF1 binding -322, MBD2 DNA inh 0, TDP2 inh 29*, TDP2 confirm 28*, IN multimer up 20*, TR-FRET interf -70 and IN-LEDGF confirm 45*.
For O=C(C(=O)N1CCC(CNC(=O)C2COc3ccccc3O2)CC1)c1cccs1 (stereo not given) the results were LEDGF integ inh 21*, UHRF1 binding 0, MBD2 DNA inh -1, TDP2 inh 9, IN multimer up 5, TR-FRET interf -24 and IN-LEDGF confirm -1.
Screening O=C(NCCCO)c1ccc2nc(-c3ccco3)c(-c3ccco3)nc2c1 returned LEDGF integ inh 53*, UHRF1 binding 17, MBD2 DNA inh -5, TDP2 inh 40*, TDP2 confirm 31*, IN multimer up 50*, TR-FRET interf -178 and IN-LEDGF confirm 70*.
For Cc1nn(CCO)c(N)c1C1(O)C(=O)Nc2c(Cl)cc(Cl)cc21 (stereo not given) the results were LEDGF integ inh 1, UHRF1 binding -3, MBD2 DNA inh -8, TDP2 inh 28* and TDP2 confirm 1.
CCOC(=O)c1c(C)[nH]c(C(=O)CN2CC(C)OC(C)C2)c1C (stereo not given) was read as LEDGF integ inh 3, UHRF1 binding 2, MBD2 DNA inh 3, TDP2 inh 29* and TDP2 confirm 1.
`Oc1ccc(Nc2ccccc2F)c2cccnc12` gave LEDGF integ inh 34*, UHRF1 binding -3, MBD2 DNA inh -16, TDP2 inh 36*, TDP2 confirm -16, IN multimer up 2, TR-FRET interf -8 and IN-LEDGF confirm 1.
For Cc1ccccc1C(=O)Nc1ccccc1-c1nnn(CC(=O)Nc2ccc3c(c2)OCCO3)n1 the results were LEDGF integ inh -1, UHRF1 binding 0, MBD2 DNA inh -1 and TDP2 inh -13.
`COc1ccc(/C=N/Nc2nnc(C)n2N)cc1OC` gave LEDGF integ inh 48*, UHRF1 binding 8, MBD2 DNA inh 3, TDP2 inh 54*, TDP2 confirm -3, IN multimer up 0, TR-FRET interf -1 and IN-LEDGF confirm -14.
For CN(C1=C(N2CCCCC2)C(=O)c2ccccc2C1=O)c1ccccc1 the results were LEDGF integ inh 16*, UHRF1 binding 5, MBD2 DNA inh 9, TDP2 inh 35*, TDP2 confirm 2, IN multimer up 2, TR-FRET interf -11 and IN-LEDGF confirm 3.
For COc1cccc(/C=N/Nc2nnc(C)n2N)c1OCc1ccccc1Cl the results were LEDGF integ inh 41*, UHRF1 binding 4, MBD2 DNA inh -5, TDP2 inh 54*, TDP2 confirm -4, IN multimer up 1, TR-FRET interf -3 and IN-LEDGF confirm -3.
Screening Cc1ccc(S(=O)(=O)NCC(=O)NCC(=O)N(C)Cc2ccc3ccccc3c2)cc1C returned LEDGF integ inh -4, UHRF1 binding 2, MBD2 DNA inh 2 and TDP2 inh -10.
Cc1cc(C)nc(OC(C(=O)O)C(OCC(C)C)(c2ccccc2)c2ccccc2)n1 (stereo not given) was read as LEDGF integ inh -9, UHRF1 binding 0, MBD2 DNA inh 0 and TDP2 inh -7.
